The source made the active and inactive calls. No cut-off for these calls is given here.
Assays:
[1] = tested on: T-24; assay: Induction of p16 gene expression in human T24 cells at 1 uM after 8 days by real time PCR; assay type: functional, cell-based
In short: (§1)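 T24 or HCT15 cells were treated continuously for 8 days at 1, 10 or 100 μM, with or without 100 μM thymidine. Drug and medium were renewed every 2–3 days. T24 cells were grown in McCoy's 5A with 10% FCS. Total RNA (5 μg) was reverse transcribed with random primers. p16 mRNA was measured by real-time RT-PCR and normalized to GAPDH.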

[2] = tested on: T-24; assay: Induction of p16 gene expression in human T24 cells at 10 uM after 8 days by real time PCR; assay type: functional, cell-based; in short: as §1
[3] = tested on: T-24; assay: Induction of p16 gene expression in human T24 cells at 100 uM after 8 days by real time PCR; assay type: functional, cell-based; in short: as §1
[4] = tested on: CFPAC-1; assay: Induction of p16 gene expression in human Cf-Pac-1 cells at 1 uM after 8 days by real time PCR; assay type: functional, cell-based
In short: (§2)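 Cf-Pac-1 cells in IMDM/10% FCS were seeded 3×10^5/dish and treated continuously for 8 days from 24 hr after seeding. Medium and drug were refreshed every 2–3 days, with 100 μM thymidine, lower thymidine, or 100 μM uridine added. Total RNA (5 μg) was reverse transcribed with MMLV RT and random primers. p16 mRNA was measured by real-time RT-PCR and normalized to GAPDH.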

[5] = tested on: CFPAC-1; assay: Induction of p16 gene expression in human Cf-Pac-1 cells at 10 uM after 8 days by real time PCR; assay type: functional, cell-based; in short: as §2
[6] = tested on: CFPAC-1; assay: Induction of p16 gene expression in human Cf-Pac-1 cells at 100 uM after 8 days by real time PCR; assay type: functional, cell-based; in short: as §2
[7] = tested on: CFPAC-1; assay: Induction of p16 gene expression in human Cf-Pac-1 cells after 8 days by real time PCR in presence of 1 to 2 mM thymidine; assay type: functional, cell-based
[8] = tested on: T-24; assay: Induction of p16 gene expression in human T24 cells after 8 days by real time PCR in presence of […]; assay type: functional, cell-based; in short: as §1
[9] = tested on: HCT-15; assay: Induction of p16 gene expression in human HCT15 cells at 100 uM after 8 days by real time PCR in presence of […] thymidine; assay type: functional, cell-based; in short: as §1
[10] = tested on: CFPAC-1; assay: Cytotoxicity against human Cf-Pac-1 cells assessed as increase in cell population doubling time at 100 uM after 8 days in presence of 100 uM thymidine; assay type: functional
In short: (§3)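 Cf-Pac-1 cells grown in IMDM with 10% heat-inactivated FCS at 37°C, 5% CO2. Seeded 3×10^5 cells/10cm dish and treated 24 hr later. Medium and drug were renewed every 2–3 days. Cells were counted by Coulter counter every 2–3 days, with two plates averaged. Population doublings = log(harvested/seeded)/log2. Result is % increase in doubling time over untreated cells.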

[11] = tested on: CFPAC-1; assay: Induction of p16 gene expression in human Cf-Pac-1 cells at 100 uM by real time PCR in presence of […]; assay type: functional, cell-based; in short: as §2
[12] = tested on: CFPAC-1; assay: Induction of p16 gene expression in human Cf-Pac-1 cells at 10 uM by real time PCR in presence of […]; assay type: functional, cell-based; in short: as §2
[13] = tested on: CFPAC-1; assay: Induction of hypomethylation at CPG-rich region of p16 in human Cf-Pac-1 cells at 100 uM after 8 days by quantitative Ms-SNuPE in presence of 100 uM thymidine; assay type: functional, cell-based
In short: (§4)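 Cf-Pac-1 cells were treated with continuous redosing and received 100 μM thymidine. Genomic DNA (4 μg) was bisulfite-treated and then PCR-amplified: 94°C 3 min, then 40 cycles of 94°C/annealing/72°C, 45 s each. Annealing was 65°C for p16, 53°C for MAGEA1 and 58°C for D4Z4. Ms-SNuPE primer extension was 94°C 1 min, 50°C 30 s, 72°C 20 s.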

[14] = tested on: CFPAC-1; assay: Induction of hypomethylation at CPG-poor promoter region of MAGEA1 gene in human Cf-Pac-1 cells at 100 uM after 8 days by quantitative Ms-SNuPE in presence of 100 uM thymidine; assay type: functional, cell-based; in short: as §4
[15] = tested on: CFPAC-1; assay: Induction of hypomethylation at repeat sequence D4Z4 in human Cf-Pac-1 cells at 100 uM after 8 days by quantitative Ms-SNuPE in presence of 100 uM thymidine; assay type: functional, cell-based; in short: as §4
[16] = tested on: CFPAC-1; assay: Cytotoxicity against human Cf-Pac-1 cells assessed as increase in cell population doubling time at 10 uM after 8 days in presence of 100 uM thymidine; assay type: functional; in short: as §3
[17] = tested on: CFPAC-1; assay: Cytotoxicity against human Cf-Pac-1 cells assessed as increase in cell population doubling time at 1 uM after 8 days in presence of 100 uM thymidine; assay type: functional; in short: as §3
[18] = tested on: CFPAC-1; assay: Induction of hypomethylation at CPG-rich region of p16 in human Cf-Pac-1 cells at 10 uM after 8 days by quantitative Ms-SNuPE in presence of 100 uM thymidine; assay type: functional, cell-based; in short: as §4
[19] = tested on: CFPAC-1; assay: Induction of hypomethylation at CPG-poor promoter region of MAGEA1 gene in human Cf-Pac-1 cells at 10 uM after 8 days by quantitative Ms-SNuPE in presence of 100 uM thymidine; assay type: functional, cell-based; in short: as §4
[20] = tested on: CFPAC-1; assay: Induction of hypomethylation at repeat sequence D4Z4 in human Cf-Pac-1 cells at 10 uM after 8 days by quantitative Ms-SNuPE in presence of 100 uM thymidine; assay type: functional, cell-based; in short: as §4

COC(=O)[C@H](C)NP(=O)(OC[C@H]1O[C@@H](n2cccnc2=O)C[C@@H]1O)Oc1ccccc1 (stereo partly specified)
Activity [1]: inactive | Activity [2]: inactive | Activity [3]: inactive | Activity [4]: inactive | Activity [5]: inactive | Activity [6]: inactive | Activity [7]: inactive

C[C@H](NP(=O)(OC[C@H]1O[C@@H](n2cccnc2=O)[C@@H](F)[C@@H]1O)Oc1ccccc1)C(=O)OCc1ccccc1 (stereo partly specified)
Activity [1]: inactive | Activity [2]: inactive | Activity [3]: inactive | Activity [4]: inactive | Activity [5]: inactive | Activity [6]: inactive | Activity [7]: inactive

CC(C)(NP(=O)(OC[C@H]1O[C@@H](n2cccnc2=O)C[C@@H]1OP(=O)(NC(C)(C)C(=O)OCc1ccccc1)Oc1ccccc1)Oc1ccccc1)C(=O)OCc1ccccc1 (stereo partly specified)
Activity [1]: inactive | Activity [2]: inactive | Activity [3]: inactive | Activity [4]: inactive | Activity [5]: inactive | Activity [6]: inactive | Activity [8]: inactive | Activity [7]: inactive

C[C@H](NP(=O)(OC[C@H]1O[C@@H](n2cccnc2=O)C[C@@H]1O)Oc1ccccc1)C(=O)OCc1ccccc1 (stereo partly specified)
Activity [1]: inactive | Activity [2]: inactive | Activity [3]: inactive | Activity [4]: inactive | Activity [5]: inactive | Activity [6]: inactive | Activity [7]: inactive

CCOC(=O)[C@H](C)NP(=O)(OC[C@H]1O[C@@H](n2cccnc2=O)C[C@@H]1O)Oc1ccc(Cl)cc1 (stereo partly specified)
Activity [1]: inactive | Activity [2]: inactive | Activity [3]: inactive | Activity [4]: inactive | Activity [5]: inactive | Activity [6]: inactive | Activity [8]: inactive | Activity [7]: inactive

O=c1ncccn1[C@@H]1O[C@H](CO)[C@@H](O)[C@H]1O [ZEBULARINE]
Activity [9]: Active | Activity [10]: 103%

CC(C)(NP(=O)(OC[C@H]1O[C@@H](n2cccnc2=O)C[C@@H]1O)Oc1ccccc1)C(=O)OCc1ccccc1 (stereo partly specified)
Activity [1]: inactive | Activity [2]: inactive | Activity [3]: inactive | Activity [4]: inactive | Activity [5]: inactive | Activity [6]: inactive | Activity [8]: inactive | Activity [7]: inactive

CCOC(=O)C(C)(C)NP(=O)(OC[C@H]1O[C@@H](n2cccnc2=O)C[C@@H]1O)Oc1cccc2ccccc12 (stereo partly specified)
Activity [1]: inactive | Activity [2]: inactive | Activity [3]: inactive | Activity [4]: inactive | Activity [5]: inactive | Activity [6]: inactive | Activity [11]: Active | Activity [12]: Active | Activity [8]: inactive | Activity [7]: inactive | Activity [13]: Active | Activity [14]: Active | Activity [15]: Active | Activity [16]: 81% | Activity [17]: 58%

CCOC(=O)C(C)(C)NP(=O)(OC[C@H]1O[C@@H](n2cccnc2=O)C[C@@H]1OP(=O)(NC(C)(C)C(=O)OCC)Oc1cccc2ccccc12)Oc1cccc2ccccc12 (stereo partly specified)
Activity [1]: inactive | Activity [2]: inactive | Activity [3]: inactive | Activity [4]: inactive | Activity [5]: inactive | Activity [6]: inactive | Activity [12]: Active | Activity [8]: inactive | Activity [7]: inactive | Activity [10]: Active | Activity [18]: Active | Activity [19]: Active | Activity [20]: Active

CCOC(=O)[C@H](C)NP(=O)(OC[C@H]1O[C@@H](n2cccnc2=O)C[C@@H]1OP(=O)(N[C@@H](C)C(=O)OCC)Oc1ccc(Cl)cc1)Oc1ccc(Cl)cc1 (stereo partly specified)
Activity [1]: inactive | Activity [2]: inactive | Activity [3]: inactive | Activity [4]: inactive | Activity [5]: inactive | Activity [6]: inactive | Activity [8]: inactive | Activity [7]: inactive

Cc1cn([C@H]2C[C@H](O)[C@@H](CO)O2)c(=O)[nH]c1=O [DOXRIBTIMINE]
Activity [10]: 0%

COC(=O)[C@H](C)NP(=O)(OC[C@H]1O[C@@H](n2cccnc2=O)[C@@H](F)[C@@H]1O)Oc1ccccc1 (stereo partly specified)
Activity [1]: inactive | Activity [2]: inactive | Activity [3]: inactive | Activity [4]: inactive | Activity [5]: inactive | Activity [6]: inactive | Activity [7]: inactive

CC(C)(NP(=O)(OC[C@H]1O[C@@H](n2cccnc2=O)C[C@@H]1O)Oc1cccc2ccccc12)C(=O)OCc1ccccc1 (stereo partly specified)
Activity [1]: inactive | Activity [2]: inactive | Activity [3]: inactive | Activity [4]: inactive | Activity [5]: inactive | Activity [6]: inactive | Activity [11]: Active | Activity [12]: Active | Activity [8]: inactive | Activity [7]: inactive | Activity [10]: 23% | Activity [13]: Active | Activity [14]: Active | Activity [15]: Active | Activity [16]: 36%

Source: ChEMBL document CHEMBL1140219, “Activation of p16 gene silenced by DNA methylation in cancer cells by phosphoramidate derivatives of 2'-deoxyzebularine” (2008)
